Molecular target: Histamine H3 receptor (Rattus norvegicus, UniProt Q9QYN8)
Experiment: Affinity for histamine H3 receptor in rat cerebral cortex.
Outline: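 Affinity for the H3 receptor measured in an in vitro binding assay by displacement of the radioligand [3H]R-(α)-methylhistamine.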

Chain of Histamine H3 receptor (Q9QYN8 whole entry): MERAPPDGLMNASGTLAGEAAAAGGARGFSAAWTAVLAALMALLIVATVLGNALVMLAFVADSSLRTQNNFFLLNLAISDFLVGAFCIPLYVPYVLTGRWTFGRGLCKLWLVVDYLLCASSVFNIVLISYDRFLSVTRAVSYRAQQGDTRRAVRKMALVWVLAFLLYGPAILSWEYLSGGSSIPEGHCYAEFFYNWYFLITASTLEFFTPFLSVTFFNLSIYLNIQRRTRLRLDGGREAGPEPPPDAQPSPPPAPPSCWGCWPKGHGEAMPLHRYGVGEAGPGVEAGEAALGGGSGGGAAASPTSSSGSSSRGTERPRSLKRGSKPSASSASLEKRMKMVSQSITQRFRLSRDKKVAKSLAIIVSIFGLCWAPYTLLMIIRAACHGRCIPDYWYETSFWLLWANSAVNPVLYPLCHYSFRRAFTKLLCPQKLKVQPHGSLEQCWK

SMILES	Ki [nM]
N[C@H](COCc1ccc(Br)cc1)Cc1c[nH]cn1	79.4
N[C@H](COCc1ccccc1)Cc1c[nH]cn1	50.1
COC[C@@H](N)Cc1c[nH]cn1	1250
N[C@@H](COCc1ccc(I)cc1)Cc1c[nH]cn1	199
N[C@@H](CO)Cc1c[nH]cn1	1250
N[C@@H](COCc1ccccc1)Cc1c[nH]cn1	316
N[C@H](COCC1CCCCC1)Cc1c[nH]cn1	12.6
N[C@H](COCc1ccc(I)cc1)Cc1c[nH]cn1	251
N[C@@H](COCc1ccc(Br)cc1)Cc1c[nH]cn1	199
N[C@@H](COCC1CCCCC1)Cc1c[nH]cn1	158
N[C@H](CO)Cc1c[nH]cn1 [HISTIDINOL]	251
Ic1ccc(COCCCc2c[nH]cn2)cc1 [Iodoproxyfan]	0.126
c1ccc(COCCCc2c[nH]cn2)cc1 [proxifan]	3.16
